This is an account of results in ChEMBL document CHEMBL1133549, “N4-(omega-Aminoalkyl)-1-[(omega-aminoalkyl)amino]-4- acridinecarboxamides: novel, potent, cytotoxic, and DNA-binding agents” (J Med Chem, 2000).

As usually defined, the IC50 is the concentration at which inhibition is half-maximal. The low end stands for greater potency in that assay, the high end for weaker potency in that assay.

Experiment [1] concerns Nucleic Acid. Kind of experiment: Binding affinity against GC from [poly(dG-dC)]2. The class given is nucleic-acid assay. Summed up:
(§1)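 Ethidium displacement measured fluorometrically at 20 °C (excitation 546 nm, emission 595 nm). Buffer was 10 mM Na2HPO4, 10 mM NaH2PO4, 1 mM EDTA, pH 7.0, with 1.26 µM ethidium bromide and 1 µM of CT-DNA, [poly(dA-dT)]2 or [poly(dG-dC)]2. Drug was added serially from a ~5 mM DMSO stock. C50 (50% loss of bound-ethidium fluorescence) is the mean of three determinations. Kapp = 1.26/C50 × 10^7.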

A short description of experiment [2]: (§2) The compound was tested for cytotoxic activity against CH1/Cs cell line(human ovarian carcinoma). The experiment is classed as functional, cell-based. Summed up: (§3)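 Human ovarian carcinoma cells (100–5000) were plated and allowed to adhere overnight. Drug was diluted from DMSO stock into aqueous solution at pH 7.0 and applied continuously for 96 h at 37 °C. Growth was read by SRB protein staining. IC50 is 50% growth inhibition versus drug-free controls, from a representative experiment with 4 replicate wells per concentration and 8 control wells.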

For experiment [3], the system named is CH1. Kind of experiment: The compound was tested for cytotoxic activity against CH1 cell line(human ovarian carcinoma ). The class given is functional, cell-based. Summed up: as §3
In the next experiment the test system is SK-OV-3. Kind of experiment: The compound was tested for cytotoxic activity against SKOV-3 cell line(human ovarian carcinoma ). The experiment is classed as functional, cell-based. In outline: as §3
The test system of the next experiment is HT-29. Description: The compound was tested for cytotoxic activity against HT-29 cell line(human colon adeno carcinoma). The class given is functional, cell-based. Summed up: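 HT29 colon adenocarcinoma cells at 2.5×10^4 cells/mL received drug under protracted exposure for 144 h. Assays were run in triplicate.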
Experiment [4] relates to A2780cisR. Kind of experiment: The compound was tested for cytotoxic activity against A2780cisR cell line(human ovarian carcinoma ). The class given is functional, cell-based. In outline: as §3
In experiment [5] the test system is Nucleic Acid. Kind of experiment: Tested for binding affinity against AT from [poly(dA-dT)]2. The class given is nucleic-acid assay. Summed up:
as §1

Experiment [6] deals with Nucleic Acid. Kind of experiment: Binding affinity against CT-DNA from calf thymus DNA. The experiment is classed as nucleic-acid assay. To be noted: Bos taurus. In outline: as §1
The test system of experiment [7] is A2780. Description: The compound was tested for cytotoxic activity against A2780 cell line(human ovarian carcinoma ). The class given is functional, cell-based. In outline: as §3
The subject of experiment [8] is A2780cisR. Kind of experiment: The compound was tested for cytotoxic activity against A2780cisR cell line(human ovarian carcinoma). The class given is functional, cell-based. In outline:
as §3

In experiment [9] the test system is CH1. Described as §2. The class given is functional, cell-based. In outline: as §3
Experiment [10] concerns A2780cisR. Kind of experiment: The compound was tested for cytotoxic activity against A2780cisR cell line(human ovarian carcinoma. The class given is functional, cell-based. In outline: as §3
The test system of experiment [11] is A2780. Description: The compound was tested for cytotoxic activity against A2780/Cs cell line(human ovarian carcinoma. The class given is functional, cell-based. Summed up: as §3

For the compound `NCCNC(=O)c1ccc(NCCN)c2cc3ccccc3nc12`, the results for the K app in the experiment on Nucleic Acid [1], in the experiment on Nucleic Acid [5] and with Nucleic Acid [6] were 5.6e+07 M⁻¹, 2.2e+07 M⁻¹ and 8.5e+07 M⁻¹, respectively. The IC50 in experiment [2] worked out at 1550 nM; with CH1 [3], 1200 nM; in the experiment with SK-OV-3 it was 12000 nM; with HT-29, 6940 nM; in the experiment on A2780cisR [4], 3150 nM; in the experiment with A2780 [7] it was 12000 nM.

With `O=C(NCCN1CCOCC1)c1ccc(NCCN2CCOCC2)c2cc3ccccc3nc12`, the K app was determined as 3e+06 M⁻¹ in the experiment with Nucleic Acid [1], 5e+06 M⁻¹ in the experiment with Nucleic Acid [5] and 4.4e+06 M⁻¹ in the experiment on Nucleic Acid [6]. For the same compound, the IC50 amounted to 2150 nM in experiment [2]; 1850 nM in the experiment on CH1 [3]; 3200 nM with SK-OV-3; 2700 nM in the experiment with HT-29; 2500 nM in the experiment with A2780cisR [4]; 2300 nM with A2780 [7].

Take `COc1ccc2nc3c(C(=O)NCCN(C)C)ccc(NCCN(C)C)c3cc2c1`: the K app is 5.9e+07 M⁻¹ with Nucleic Acid [1], 1.4e+07 M⁻¹ in the experiment on Nucleic Acid [5] and 1.9e+07 M⁻¹ with Nucleic Acid [6]. Further, the IC50 in experiment [2] stood at 44 nM; in the experiment on A2780cisR [8] it was 125 nM; in the experiment on CH1 [3], 50 nM; with SK-OV-3, 60 nM; in the experiment on HT-29, 560 nM; in the experiment on A2780 [7] it was 96 nM.

In the case of `CN(C)CCCNC(=O)c1ccc(NCCCN(C)C)c2cc3ccccc3nc12` [listing 1 of 2 here], the IC50 with CH1 [9] is 530 nM; in the experiment with CH1 [3] it was 860 nM; with SK-OV-3, 660 nM; in the experiment on HT-29, 710 nM; in the experiment with A2780cisR [4] (Homo sapiens, A2780cisR), 1250 nM; with A2780 [7], 1950 nM.

As to `O=C(NCCN1CCCCC1)c1ccc(NCCN2CCCCC2)c2cc3ccccc3nc12`, the K app in the experiment on Nucleic Acid [1] came out at 6.3e+07 M⁻¹; with Nucleic Acid [5], 2.7e+07 M⁻¹; in the experiment with Nucleic Acid [6], 3.4e+07 M⁻¹. In addition, the IC50 in [2] was determined as 110 nM; in the experiment on CH1 [3] it was 135 nM; in the experiment with SK-OV-3, 140 nM; in the experiment on HT-29, 440 nM; in the experiment with A2780cisR [4], 120 nM; with A2780 [7], 100 nM.

Take `CCN(CC)CCNC(=O)c1ccc(NCCN(CC)CC)c2cc3ccccc3nc12`: the K app in the experiment with Nucleic Acid [1] amounted to 9.1e+07 M⁻¹; with Nucleic Acid [5], 1.7e+07 M⁻¹; with Nucleic Acid [6], 1.5e+08 M⁻¹. Further, the IC50 in experiment [2] was found to be 375 nM; in the experiment on CH1 [3] it was 185 nM; in the experiment with SK-OV-3, 500 nM; in the experiment on HT-29 it was 580 nM; in the experiment with A2780cisR [10] it was 475 nM; in the experiment with A2780 [7] it was 415 nM.

As for `CN(C)CCNC(=O)c1ccc(NCCN(C)C)c2cc3cc(N)ccc3nc12` [listing 1 of 3 here], the K app in the experiment with Nucleic Acid [1] came out at 4.1e+08 M⁻¹; in the experiment with Nucleic Acid [5] it was 2.8e+08 M⁻¹; with Nucleic Acid [6] it was 1.4e+09 M⁻¹.

Turning to `CN(C)CCNC(=O)c1ccc(Cl)c2cc3ccccc3nc12`, the IC50 in experiment [2] is 1900 nM; with CH1 [3], 1750 nM; with SK-OV-3, 3300 nM; in the experiment with HT-29, 790 nM; with A2780cisR [4], 2040 nM; with A2780 [7] it was 2050 nM.

With CISPLATIN, in the experiment on A2780cisR [4] (a2780cisr), the midpoint of inhibition, the IC50, lay at 3400 nM.

As for `CN(C)CCNC(=O)c1ccc(NCCN(C)C)c2cc3ccccc3nc12`, the K app in the experiment with Nucleic Acid [1] was 2.3e+08 M⁻¹; in the experiment on Nucleic Acid [5] it was 2.8e+07 M⁻¹; in the experiment with Nucleic Acid [6], 1.5e+09 M⁻¹. Also, the concentration for half-maximal inhibition (IC50) is 5 nM in experiment [2]; 7 nM in the experiment with CH1 [3]; 110 nM in the experiment with SK-OV-3; 7 nM with A2780 [11]; 7 nM in the experiment on HT-29; 4.3 nM in the experiment on A2780 [7].

Consider `CN(C)CCNC(=O)c1ccc(NCCN(C)C)c2c(=O)c3ccccc3[nH]c12`, for which the IC50 in the experiment with CH1 [3] was determined as 20 nM; in the experiment with SK-OV-3 it was 400 nM; with HT-29, 94 nM; with A2780 [7] it was 15 nM. The same compound displayed a K app with Nucleic Acid [6] of 3.7e+07 M⁻¹.

Take `COc1cccc2c1C(=O)c1c(O)c3c(c(O)c1C2=O)C[C@@](O)(C(=O)CO)C[C@@H]3O[C@H]1C[C@H](N)[C@H](O)[C@H](C)O1` [DOXORUBICIN]: the IC50 came out at 450 nM in the experiment with CH1 [9] and 17 nM with A2780cisR [4] (Homo sapiens, A2780cisR).

Take `CN(C)CCNC(=O)c1cccc2cc3ccccc3nc12`: the K app in the experiment on Nucleic Acid [1] is 1e+06 M⁻¹; in the experiment on Nucleic Acid [5] it was 1.4e+06 M⁻¹; in the experiment on Nucleic Acid [6], 1.1e+06 M⁻¹. Also, the 50% inhibitory concentration (IC50) in [2] was determined as 530 nM; in the experiment on CH1 [3] it was 480 nM; with SK-OV-3, 980 nM; in the experiment on HT-29, 990 nM; with A2780cisR [4], 570 nM; in the experiment with A2780 [7], 510 nM.

Turning to `CN(C)CCNC(=O)c1ccc(NCCN(C)C)c2cc3cc(N)ccc3nc12` [listing 2 of 3 here], the IC50 with CH1 [9] was determined as 100 nM; in the experiment on CH1 [3], 89 nM; in the experiment on SK-OV-3 it was 155 nM; in the experiment on HT-29, 700 nM; in the experiment with A2780cisR [4] (Homo sapiens, A2780cisR), 365 nM; with A2780 [7], 320 nM.

Consider `CN(C)CCNC(=O)c1ccc(NCCNCCO)c2cc3ccccc3nc12`, for which the K app came to 3e+08 M⁻¹ in the experiment with Nucleic Acid [1], 4.5e+07 M⁻¹ in the experiment with Nucleic Acid [5] and 9.9e+07 M⁻¹ with Nucleic Acid [6]. For the same compound, the IC50 in [2] was determined as 46 nM; in the experiment on CH1 [3], 52 nM; in the experiment with SK-OV-3 it was 240 nM; in the experiment with HT-29 it was 100 nM; in the experiment with A2780cisR [4], 91 nM; with A2780 [7] it was 85 nM.

Take `CN(C)CCNC(=O)c1ccc(NCCN(C)C)c2cc3cc(N)ccc3nc12` [listing 3 of 3 here]: the IC50 in the experiment with CH1 [9] came out at 100 nM; with CH1 [3], 89 nM; in the experiment with SK-OV-3, 155 nM; in the experiment with HT-29 it was 700 nM; in the experiment on A2780cisR [4], 365 nM; with A2780 [7] it was 320 nM.

As for `CN(C)CCCNC(=O)c1ccc(NCCCN(C)C)c2cc3ccccc3nc12` [listing 2 of 2 here], the IC50 in [2] amounted to 530 nM; in the experiment on CH1 [3], 860 nM; in the experiment on SK-OV-3, 660 nM; in the experiment with A2780 [11], 1250 nM; in the experiment with HT-29, 710 nM; with A2780 [7] it was 1950 nM.

`CN(C)CCNC(=O)c1ccc(NCCN(C)C)c2cc3cc(O)ccc3nc12`: the K app was 1e+08 M⁻¹ with Nucleic Acid [1], 3.1e+07 M⁻¹ in the experiment with Nucleic Acid [5] and 2.9e+08 M⁻¹ in the experiment with Nucleic Acid [6]. For the same compound, the IC50 in [2] worked out at 200 nM; with CH1 [3], 150 nM; in the experiment on SK-OV-3, 900 nM; in the experiment on HT-29 it was 850 nM; in the experiment with A2780cisR [4], 190 nM; with A2780 [7] it was 110 nM.
